Here are results for two compounds from ChEMBL document CHEMBL5649170, “Sustained microglial depletion with CSF1R inhibitor impairs parenchymal plaque development in an Alzheimer's disease model” (Nat Commun, 2019).

SMILES strings stand for the structures.

A short description of series [1]: Drug concentration in 5XFAD mouse brain at 600 ppm administered as rodent chow starting from 1.5 months and measured after 5 months. It is filed as ADME, tissue-based. The conditions noted are these: route po, time 3.5 months, read-out: Ct. In a few lines: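 WT or 5xFAD mice were fed PLX3397 in AIN-76A chow at 600 ppm or 75 ppm from 1.5 to 5 months of age. Terminal brain and plasma drug concentrations were determined at study end.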

Series [2] has as its target Cytoplasmic tyrosine-protein kinase BMX (Homo sapiens, UniProt P51813). Put plainly: Inhibition of BMX (unknown origin).
The target of series [3] is Casein kinase II subunit alpha' (Homo sapiens, UniProt P19784). Kind of series: Inhibition of CSNK2A2 (unknown origin).
For series [4], the target named is Epidermal growth factor receptor (Homo sapiens, UniProt P00533). Kind of series: Inhibition of EGFR (unknown origin).
Series [5] concerns the target Leukocyte tyrosine kinase receptor (Homo sapiens, UniProt P29376). Kind of series: Inhibition of LTK (unknown origin).
Series [6] concerns the target Mitogen-activated protein kinase kinase kinase kinase 5 (Homo sapiens, UniProt Q9Y4K4). Kind of series: Inhibition of MAP4K5 (unknown origin).
Series [7] deals with Serine/threonine-protein kinase MARK2 (Homo sapiens, UniProt Q7KZI7). Put plainly: Inhibition of MARK2 (unknown origin).
Series [8] has as its target MAP/microtubule affinity-regulating kinase 3 (Homo sapiens, UniProt P27448). Kind of series: Inhibition of MARK3 (unknown origin).
Series [9] concerns the target Serine/threonine-protein kinase PAK 6 (Homo sapiens, UniProt Q9NQU5). Put plainly: Inhibition of PAK6 (unknown origin).
In series [10] the target is PI3-kinase p110-delta/p85-alpha (Homo sapiens, UniProt O00329). Kind of series: Inhibition of PIK3CD/PIK3R1 (unknown origin). It is filed as protein-complex assay.
Series [11] deals with Ribosomal protein S6 kinase beta-1 (Homo sapiens, UniProt P23443). Kind of series: Inhibition of RPS6KB1 (unknown origin).
The target in series [12] is Sphingosine kinase 1 (Homo sapiens, UniProt Q9NYA1). Put plainly: Inhibition of SPHK1 (unknown origin).
Series [13] in a line: Clearance in male rat at 1.13 mg/kg, iv administered as single dose. The class given is ADME, organism-based. The conditions noted are these: in vivo.
Series [14] is described as follows: Cmax in dog at 45 mg/kg, po administered as single dose via gavage. The class given is ADME, organism-based, Canis lupus familiaris. The conditions noted are these: in vivo.
Series [15] can be described thus: Oral bioavailability in dog at 45 mg/kg administered as single via gavage. It is filed as ADME, organism-based, Canis lupus familiaris. The conditions noted are these: in vivo.
Series [16] can be described thus: Ratio of drug concentration in brain to plasma in mouse at 300 ppm administered as rodent chow for 14 days. The class given is ADME, cell-free. The conditions noted are these: route po, time 14 day, read-out: BPR.
Series [17] can be described thus: AUC (0 to 24 hrs) in 5XFAD mouse plasma at 1200 ppm administered as rodent chow for 180 days. It is filed as ADME, cell-free. The note with it: route po, time 180 day.
Series [18] can be described thus: Drug concentration in 5XFAD mouse plasma at 1200 ppm administered as rodent chow for 10 to 24 weeks. The note with it: po, time 10-24 weeks. The class given is ADME, cell-free. The essentials:
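WT or 5xFAD mice were started at 1.5 months of age on PLX5622 formulated at 1200 ppm in AIN-76A chow, with control chow as comparison. Feeding ran for 10 or 24 weeks. Terminal plasma and brain drug levels were then measured. Groups were sex-balanced and compared by two-tailed independent t-test.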

The test system of series [19] is Mus musculus. Kind of series: Antialzheimer activity in 5XFAD mouse assessed as microglial elimination at 1200 ppm administered as rodent chow for 24 weeks relative to control. The class given is functional. The note with it: route po.
Series [20] can be described thus: Toxicity in wildtype mouse assessed as total number of arm entries at 1200 ppm administered as rodent chow for 10 to 24 weeks by Y-maze test (reference value: 14 to 35). The note with it: in vivo, po, time 10-24 weeks.
Series [21] relates to Mus musculus. Put plainly: Antialzheimer activity in 5XFAD mouse assessed as percent change in claudin-5 intensity of retro spinal cortex at 1200 ppm administered as rodent chow starting from 1.5 months and measured after 4 months by immunolabeling analysis relative to control. The note with it: route po, time 2.5 months, 1825 h. The class given is functional.
The test system of series [22] is Mus musculus. Put plainly: Antialzheimer activity in 5XFAD mouse assessed as number of plaques in subiculum at 1200 ppm administered as rodent chow starting from 1.5 months and measured after 7 months by immunolabeling based confocal microscopic analysis (reference value: 139 to 212). The class given is functional. The conditions noted are these: route po, time 5.5 months, 4015 h.

Series [23] in a line: Effect on C1qa gene expression in wild type mouse thalamus at 1200 ppm administered as rodent chow starting from 1.5 months and measured after 7 months by RNA-Seq analysis (reference value: 19.070 to 32.518). It is filed as functional. The conditions noted are these: route po, time 5.5 months, 4015 h. In a few lines: (§1)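 WT and 5xFAD mice were treated with 1200 ppm PLX5622 chow or control chow from 1.5 to 7 months of age. Brains were microdissected into cortex, hippocampus and thalamus, and RNA was extracted from tissue powder. Whole-transcriptome RNA-Seq libraries were sequenced, with n = 4 per group per region (48 samples).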

A short description of series [24]: Effect on Hexb gene expression in 5XFAD mouse thalamus at 1200 ppm administered as rodent chow starting from 1.5 months and measured after 7 months by RNA-Seq analysis (reference value: 75.322 to 93.439 RPKM). The class given is functional. The note with it: route po, time 5.5 months, 4015 h.
The nature of series [25]: Effect on ccl6 gene expression in wild type mouse thalamus at 1200 ppm administered as rodent chow starting from 1.5 months and measured after 7 months by RNA-Seq analysis (reference value: 0.647 to 1.238 RPKM). It is filed as functional. The note with it: route po, time 5.5 months, 4015 h.
Series [26] is described as follows: Effect on Clec7a gene expression in 5XFAD mouse thalamus at 1200 ppm administered as rodent chow starting from 1.5 months and measured after 7 months by RNA-Seq analysis (reference value: 3.412 to 4.381 RPKM). It is filed as functional. The note with it: route po, time 5.5 months, 4015 h. The essentials:
as §1

Series [27] is described as follows: Effect on Ctsd gene expression in 5XFAD mouse thalamus at 1200 ppm administered as rodent chow starting from 1.5 months and measured after 7 months by RNA-Seq analysis (reference value: 209.488 to 301.760 RPKM). The class given is functional. The conditions noted are these: route po, time 5.5 months, 4015 h.
Series [28] in a line: Effect on Nos1ap gene expression in wildtype mouse hippocampus assessed as percent change in Reads Per kilo base per Million mapped reads at 1200 ppm administered as rodent chow starting from 1.5 months and measured after 7 months by RNA-Seq analysis (reference value: 90.677 to 108.278 %). It is filed as functional. The conditions noted are these: route po, time 5.5 months, 4015 h.

Series [29] has as its system Mus musculus. Kind of series: Antialzheimer activity in 5XFAD mouse assessed as number of This-S positive cells per FOV in somatosensory cortex at 1200 ppm administered as rodent chow starting from 1.5 months to 4 months followed by compound removal and measured after 1 months by immunolabelling based confocal microscopic analysis (reference value: 34 to 79). The note with it: route po, time 2.5 months, 1825 h. It is filed as functional. The essentials: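 For the repopulation paradigm, 5xFAD mice ate 1200 ppm PLX5622 chow from 1.5 to 4 months of age. Inhibitor chow was then withdrawn, and brains were examined one month later. Sections were stained with Thio-S and immunolabeled for IBA1, then analysed by confocal microscopy in cortical regions.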

Chain of Serine/threonine-protein kinase PAK 6 (Q9NQU5 whole entry): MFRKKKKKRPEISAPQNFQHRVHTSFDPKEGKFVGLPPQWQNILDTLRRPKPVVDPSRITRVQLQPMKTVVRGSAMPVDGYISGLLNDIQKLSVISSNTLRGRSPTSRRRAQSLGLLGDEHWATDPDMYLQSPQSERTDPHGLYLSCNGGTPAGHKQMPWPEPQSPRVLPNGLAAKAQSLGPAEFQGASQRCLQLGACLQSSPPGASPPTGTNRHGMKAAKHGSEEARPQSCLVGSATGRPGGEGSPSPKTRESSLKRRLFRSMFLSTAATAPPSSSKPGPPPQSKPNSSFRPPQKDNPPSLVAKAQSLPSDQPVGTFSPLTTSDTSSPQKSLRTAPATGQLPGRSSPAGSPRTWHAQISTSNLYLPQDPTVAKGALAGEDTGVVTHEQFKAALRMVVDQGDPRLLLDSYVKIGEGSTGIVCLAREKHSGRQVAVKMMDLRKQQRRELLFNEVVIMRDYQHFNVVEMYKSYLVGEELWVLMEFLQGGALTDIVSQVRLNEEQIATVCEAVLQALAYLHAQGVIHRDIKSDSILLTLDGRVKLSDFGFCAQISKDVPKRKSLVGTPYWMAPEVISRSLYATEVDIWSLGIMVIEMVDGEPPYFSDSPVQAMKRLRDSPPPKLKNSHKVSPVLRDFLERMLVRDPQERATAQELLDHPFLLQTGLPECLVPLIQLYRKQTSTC
Chain of Ribosomal protein S6 kinase beta-1 (P23443 whole entry): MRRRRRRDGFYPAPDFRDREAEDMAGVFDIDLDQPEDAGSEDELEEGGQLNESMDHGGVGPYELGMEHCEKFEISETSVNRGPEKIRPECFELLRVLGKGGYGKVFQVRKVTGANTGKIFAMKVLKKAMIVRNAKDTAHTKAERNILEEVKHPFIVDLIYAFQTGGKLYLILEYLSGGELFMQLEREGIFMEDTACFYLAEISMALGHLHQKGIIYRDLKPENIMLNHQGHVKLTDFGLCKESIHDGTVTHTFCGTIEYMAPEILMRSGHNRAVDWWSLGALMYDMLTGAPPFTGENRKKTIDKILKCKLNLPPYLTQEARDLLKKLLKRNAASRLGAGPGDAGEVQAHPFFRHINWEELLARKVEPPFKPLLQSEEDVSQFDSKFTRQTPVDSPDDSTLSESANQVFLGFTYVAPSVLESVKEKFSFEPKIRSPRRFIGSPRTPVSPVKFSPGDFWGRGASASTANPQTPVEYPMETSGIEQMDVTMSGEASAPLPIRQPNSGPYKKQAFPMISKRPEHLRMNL
Chain of Sphingosine kinase 1 (Q9NYA1 whole entry): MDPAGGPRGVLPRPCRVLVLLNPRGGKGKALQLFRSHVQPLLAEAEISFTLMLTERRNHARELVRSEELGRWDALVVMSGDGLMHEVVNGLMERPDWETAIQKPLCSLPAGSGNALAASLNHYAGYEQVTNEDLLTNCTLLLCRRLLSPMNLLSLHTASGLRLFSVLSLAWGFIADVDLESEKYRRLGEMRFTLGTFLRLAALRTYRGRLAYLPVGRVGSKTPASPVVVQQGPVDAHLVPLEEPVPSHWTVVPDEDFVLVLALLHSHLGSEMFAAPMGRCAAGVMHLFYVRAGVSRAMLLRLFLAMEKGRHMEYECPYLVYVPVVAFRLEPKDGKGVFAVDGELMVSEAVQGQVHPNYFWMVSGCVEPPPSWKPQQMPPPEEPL
Chain of Mitogen-activated protein kinase kinase kinase kinase 5 (Q9Y4K4 whole entry): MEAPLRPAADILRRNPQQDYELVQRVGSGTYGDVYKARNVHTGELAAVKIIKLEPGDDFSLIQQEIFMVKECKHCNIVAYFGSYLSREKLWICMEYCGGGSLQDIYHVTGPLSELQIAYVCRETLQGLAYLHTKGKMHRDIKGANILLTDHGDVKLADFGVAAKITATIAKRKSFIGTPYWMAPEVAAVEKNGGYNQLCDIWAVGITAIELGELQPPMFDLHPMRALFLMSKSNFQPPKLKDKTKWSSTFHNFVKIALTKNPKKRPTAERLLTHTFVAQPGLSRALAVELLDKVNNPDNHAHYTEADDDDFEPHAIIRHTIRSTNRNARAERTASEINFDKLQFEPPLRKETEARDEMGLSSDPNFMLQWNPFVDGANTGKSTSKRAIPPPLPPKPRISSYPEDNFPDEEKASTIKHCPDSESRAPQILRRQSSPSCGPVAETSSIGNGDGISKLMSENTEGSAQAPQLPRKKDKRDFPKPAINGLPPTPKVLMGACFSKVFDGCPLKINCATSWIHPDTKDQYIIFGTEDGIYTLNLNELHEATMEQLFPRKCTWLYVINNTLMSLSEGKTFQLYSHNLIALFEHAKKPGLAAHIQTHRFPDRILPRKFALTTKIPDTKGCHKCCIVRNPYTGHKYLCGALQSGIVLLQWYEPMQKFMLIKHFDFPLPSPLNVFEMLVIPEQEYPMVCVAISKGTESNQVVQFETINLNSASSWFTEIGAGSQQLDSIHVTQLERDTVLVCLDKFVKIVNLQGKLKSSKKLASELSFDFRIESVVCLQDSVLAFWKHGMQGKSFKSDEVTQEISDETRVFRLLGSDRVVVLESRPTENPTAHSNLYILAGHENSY
Chain of Leukocyte tyrosine kinase receptor (P29376 whole entry): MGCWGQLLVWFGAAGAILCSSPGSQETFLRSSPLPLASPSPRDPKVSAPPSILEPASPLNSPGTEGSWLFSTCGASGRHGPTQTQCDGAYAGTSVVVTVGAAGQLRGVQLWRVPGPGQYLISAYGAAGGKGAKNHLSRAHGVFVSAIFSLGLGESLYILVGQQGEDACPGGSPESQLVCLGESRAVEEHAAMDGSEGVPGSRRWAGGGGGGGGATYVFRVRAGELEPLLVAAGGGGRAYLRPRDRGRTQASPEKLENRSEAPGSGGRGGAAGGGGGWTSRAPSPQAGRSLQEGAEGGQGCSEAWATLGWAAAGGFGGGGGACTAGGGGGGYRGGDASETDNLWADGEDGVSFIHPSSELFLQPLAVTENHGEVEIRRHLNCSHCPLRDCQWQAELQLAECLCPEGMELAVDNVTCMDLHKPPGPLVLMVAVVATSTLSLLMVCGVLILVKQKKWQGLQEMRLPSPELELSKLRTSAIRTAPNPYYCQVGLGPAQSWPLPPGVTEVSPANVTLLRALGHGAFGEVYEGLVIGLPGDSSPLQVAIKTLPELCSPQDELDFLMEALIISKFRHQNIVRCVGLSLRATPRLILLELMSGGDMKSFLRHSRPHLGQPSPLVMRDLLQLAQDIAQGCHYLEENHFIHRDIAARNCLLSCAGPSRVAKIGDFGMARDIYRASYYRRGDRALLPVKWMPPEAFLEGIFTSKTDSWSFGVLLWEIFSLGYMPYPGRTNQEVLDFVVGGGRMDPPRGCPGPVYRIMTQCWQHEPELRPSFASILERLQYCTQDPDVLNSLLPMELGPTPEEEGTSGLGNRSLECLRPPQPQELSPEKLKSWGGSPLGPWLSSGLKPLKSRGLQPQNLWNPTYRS
Chain of MAP/microtubule affinity-regulating kinase 3 (P27448 whole entry): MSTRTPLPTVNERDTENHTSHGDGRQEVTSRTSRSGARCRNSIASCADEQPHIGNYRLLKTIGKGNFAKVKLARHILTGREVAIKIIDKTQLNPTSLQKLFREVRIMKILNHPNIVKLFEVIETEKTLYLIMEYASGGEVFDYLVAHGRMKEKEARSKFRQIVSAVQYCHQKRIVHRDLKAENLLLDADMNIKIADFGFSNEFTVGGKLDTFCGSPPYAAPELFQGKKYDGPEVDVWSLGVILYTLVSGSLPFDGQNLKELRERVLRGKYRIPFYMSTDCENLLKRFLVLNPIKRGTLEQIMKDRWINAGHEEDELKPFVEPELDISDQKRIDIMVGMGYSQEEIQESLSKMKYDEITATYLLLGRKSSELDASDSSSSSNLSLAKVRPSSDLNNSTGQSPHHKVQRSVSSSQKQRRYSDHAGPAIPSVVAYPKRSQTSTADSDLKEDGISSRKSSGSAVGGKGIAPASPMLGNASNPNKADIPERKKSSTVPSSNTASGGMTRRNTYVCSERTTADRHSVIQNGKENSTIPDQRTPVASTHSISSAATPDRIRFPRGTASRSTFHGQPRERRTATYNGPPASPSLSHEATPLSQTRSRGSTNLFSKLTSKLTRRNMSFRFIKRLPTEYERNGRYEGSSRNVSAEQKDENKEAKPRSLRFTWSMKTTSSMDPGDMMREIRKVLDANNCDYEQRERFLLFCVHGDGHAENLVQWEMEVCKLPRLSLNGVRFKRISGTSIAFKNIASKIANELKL
Chain of Cytoplasmic tyrosine-protein kinase BMX (P51813 whole entry): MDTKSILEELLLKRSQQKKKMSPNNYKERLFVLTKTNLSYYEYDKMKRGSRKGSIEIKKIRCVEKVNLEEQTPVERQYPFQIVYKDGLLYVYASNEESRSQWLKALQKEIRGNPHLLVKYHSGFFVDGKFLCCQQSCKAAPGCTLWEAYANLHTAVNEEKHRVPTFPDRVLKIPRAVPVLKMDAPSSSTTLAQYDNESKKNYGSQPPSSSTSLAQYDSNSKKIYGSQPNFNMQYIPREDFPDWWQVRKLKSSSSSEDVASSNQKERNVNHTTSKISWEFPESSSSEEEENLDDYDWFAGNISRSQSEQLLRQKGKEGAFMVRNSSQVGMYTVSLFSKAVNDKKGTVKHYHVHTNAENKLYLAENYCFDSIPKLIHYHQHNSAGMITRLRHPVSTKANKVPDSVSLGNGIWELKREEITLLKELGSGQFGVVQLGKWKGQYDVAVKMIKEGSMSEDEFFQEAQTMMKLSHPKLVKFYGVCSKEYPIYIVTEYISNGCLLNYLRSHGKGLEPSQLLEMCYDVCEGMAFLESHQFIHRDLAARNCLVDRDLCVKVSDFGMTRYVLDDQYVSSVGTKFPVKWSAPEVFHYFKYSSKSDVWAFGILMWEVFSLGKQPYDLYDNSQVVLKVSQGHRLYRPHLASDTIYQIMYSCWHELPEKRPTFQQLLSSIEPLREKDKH

For `FC(F)(F)c1ccc(CNc2ccc(Cc3c[nH]c4ncc(Cl)cc34)cn2)cn1` [PEXIDARTINIB], the concentration at 2555 h in [1] was 5.6 µM.

Usually IC50 stands for the concentration needed to halve the response being measured. A lower IC50 goes with higher potency. A word on the clearance: it is the rate of elimination divided by the concentration. Read a low clearance as inefficient removal. In general, Cmax refers to the peak of the concentration-time curve. The bioavailability is the share of a dose that reaches the circulation, judged against a reference dose that is usually intravenous. Low readings indicate poor availability, high ones good availability. As usually defined, the AUC is the area under the concentration-time curve, a measure of exposure. A low value points to low exposure. In the case of `COc1ncc(F)cc1CNc1ccc(Cc2c[nH]c3ncc(C)cc23)c(F)n1` [PLX-5622], the IC50 in [2], in series [3], in series [4], in [5], in series [6] and in [7] was over 1 µM each time. In addition, the IC50 in series [8], in series [9], in series [10], in series [11] and in series [12] was over 1 µM throughout. In [13], this compound had a clearance of 7.7 mL/min/kg. Also, the peak level in series [14] (Cmax) was 3630 ng/mL. The same compound came in with a bioavailability in [15] of 34%. Further, the Kp at 336 h in series [16] was 0.22. The compound also had an AUC at 4320 h in series [17] of 218 µg·h/mL. The concentration in series [18] was 13.5 µM. In addition, the Activity in series [19] is reported as 97%; in series [20], 14; in series [21], 33.704%; in [22], 97; in [23] it was 0 RPKM; in [24], 10.635 RPKM. The Activity in series [25] was found to be 0 RPKM; in [26] it was 0 RPKM; in [27], 111.226 RPKM; in series [28] it was 78.494%; in [29], 15.
